The test system of data set [1] is N2a mouse neuroblastoma cells. Put plainly: MTS cell proliferation. The data set is classed as cell-based. The conditions noted are these: 72 hrs.
Data set [2] concerns amyloid plaques in APP/PS1 Tg and wild-type mouse brain. The class given is in vivo. The conditions noted are these: two 14-month-old APP/PS1 mice, before and 6 hs after contrast injection; data not shown. Summed up:
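Mice received the test conjugate at 0.2 mmol Fe/kg in 200 μl 15% mannitol/PBS by right femoral vein infusion at 60 μl/min, under isoflurane (2.5% induction, 1–1.5% maintenance). Scanned 6 h post-injection; two 14-month-old APP/PS1 mice were also scanned pre-injection. 3D four-echo acquisition; third echo (TE=12.3 ms) gave the T2*-weighted images. Checked against matched immunostained sections.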

Data set [3] concerns APP/PS1 Tg versus wild-type mouse brain (amyloid plaques). Kind of data set: Voxel-based morphometry. The class given is in vivo. The conditions noted are these: for VBM cluster T-score: WT n=12 vs AD Tg n=13; for VBM cluster Extent: WT n=12 vs AD Tg n=13 after contrast injection.
The subject of data set [4] is APP/PS1 Tg and wild-type mice. Put plainly: Toxicity observed in experimental animals. The data set is classed as in vivo, mouse. To be noted: 0.2 mmol Fe/kg femoral i.v. with 15% mannitol.
For data set [5], the system named is amyloid plaques in APP/PS1 Tg mouse brain. The class given is in vivo. To be noted: femoral i.v. with mannitol; third echo, TE = 17.5. Summed up: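 Aged 13–17-month APP/PS1 mice and age-matched C57Bl/6J controls received the test conjugate at 0.2 mmol Fe/kg in 200 μl 15% mannitol/PBS, infused via right femoral vein at 60 μl/min under isoflurane. Later: pentobarbital 150 mg/kg i.p., transaortic perfusion with PBS then 4% paraformaldehyde. Extracted brains scanned overnight, up to four together; third echo of four-echo set. 6E10/4G8 histology for matching. 13 Tg vs 12 wild-type.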

Data set [6] concerns APP/PS1 Tg and wild-type mouse brain (amyloid plaques). Put plainly: ROI-based absolute T2* measurement, in vivo μMRI. To be noted: contrast injected APP/PS1 Tg versus contrast injected wild-type mice.
Data set [7] concerns Aβ plaques in APP and APP/PS1 transgenic AD mice. To be noted: MRI after injection; ref Wadghiri et al., 2003; cited from earlier work.
A further data set deals with blood brain barrier. The conditions noted are these: rodents, after intra-arterial carotid injection; ref McCarty et al., 2009; cited from earlier work.
The test system of the next data set is humans. To be noted: patients, ref Castillo et al., 2009, Tang and Lobel; cited from earlier work.

Entries after “also recorded” stand apart in the source; their conditions may differ.

For “USPIO-Aβ1-42: ultrasmall superparamagnetic iron oxide (USPIO) nanoparticles linked to Aβ1-42 peptide using standard EDC/NHS coupling methods”, the “cell viability, USPIO versus USPIO-Aβ1-42 (significance in words)” value in [1] (bound Aβ1-42 10 μM, Newman-Keuls post-hoc) is “did not differ significantly”. In data set [1] (bound Aβ1-42 10 μM, USPIO matched, Newman-Keuls post-hoc), the “cell viability versus control untreated cells (significance in words)” value is recorded as “did not differ significantly”. In addition, the “amyloid plaque detection pre- versus postinjection” value in [2] is “Amyloid plaques were only detected in the postinjection images”. Besides, the “VBM difference in cerebellum (in words)” value in data set [3] (APP/PS1 (n=13) versus wild-type (n=12), USPIO-Aβ1-42 injected) is reported as “No differences were seen in the cerebellum”. The “VBM cluster T-score” value in [3] (cluster AuD, Cortex (R)) amounted to 3.02; in data set [3] (cluster FrA, Cortex (L)), 5.03; in data set [3] (cluster HDB, Cortex (R)), 4.02; in [3] (cluster LEnt, Cortex (L)) it was 3.78; in [3] (cluster M1, Cortex (L)), 3.48; in data set [3] (cluster M2, Cortex (R)), 3.71. Also, the “VBM cluster T-score” value is 4.42 in [3] (cluster PoDG, Hippocampus (R)); 5.00 in [3] (cluster RSG, Cortex (L)); 4.92 in [3] (cluster S1BF, Cortex (L)); 3.30 in data set [3] (cluster S1FL, Cortex (L)); 4.27 in data set [3] (cluster S1FL, Cortex (R)); 4.72 in data set [3] (cluster SuG, Colliculus (R)). Besides, the “VBM cluster Extent” value is 1388 voxels in [3] (cluster AuD, Cortex (R)); 1123 voxels in [3] (cluster FrA, Cortex (L)); 685 voxels in data set [3] (cluster HDB, Cortex (R)); 656 voxels in [3] (cluster LEnt, Cortex (L)); 20830 voxels in data set [3] (cluster PoDG, Hippocampus (R)); 1624 voxels in data set [3] (cluster RSG, Cortex (L)). In addition, the “VBM cluster Extent” value came out at 36911 voxels in [3] (cluster S1BF, Cortex (L)); 653 voxels in data set [3] (cluster S1FL, Cortex (L)); 4637 voxels in data set [3] (cluster S1FL, Cortex (R)); 2194 voxels in [3] (cluster SuG, Colliculus (R)). Further, the “toxicity in experimental animals (in words)” value in data set [4] is “no evidence of toxicity in our experimental animals”. In addition, the “plaque detection on ex vivo μMRI, APP/PS1 mice” value in data set [5] is listed as “Amyloid plaques were also detected; also recorded: Many plaques can be detected in APP/PS1 mice”. Further, in data set [6], the “p, T2* difference in left and right cortex (Figure 5C)” value is less than 0.01.
Regarding “MION-Aβ1-40: Aβ1-40 magnetically labeled with monocrystalline iron oxide nanoparticles (MION)”, the “plaque visualization as hypointense spots (in words)” value in data set [7] is listed as “hypointense spots characterized by loss of signal intensity”.
“Aβ1-42: Aβ 1-42 peptide synthesized in the W.M. Keck Facility at Yale University [reference compound]”: in data set [1] (10 μM, MTS, 490 nm, percent of non-treated control), the “reduction in cell viability” value is on record as 50%.
Consider `OC[C@@H](O)[C@@H](O)[C@H](O)[C@H](O)CO` [mannitol], for which the “time of maximum BBB disruption, intra-arterial carotid” value in the data set on blood brain barrier is 5 min. The “tolerability of intravenous mannitol (in words)” value in the data set with humans is “much better tolerated and is used safely in patients”.

The record behind these values is PMC3085913 (NeuroImage, 2011).
